The test system of series [1] is Trypanosoma brucei. Description: Antitrypanosomal activity against Trypanosoma brucei bloodstream forms assessed as inhibition parasite growth at 5 ug/ml. Format: functional.
For series [2], the system named is Trypanosoma brucei. Description: Antitrypanosomal activity against Trypanosoma brucei 427 bloodstream forms assessed as inhibition of parasite growth incubated for 48 hrs by hemocytometry. Format: functional, organism-based.
Another series has as its system L6. Description: Cytotoxicity against rat L6 cells after 6 days using alamar blue staining based fluorescence assay. Format: cell-based. The settings on record: L6, 144 h. A digest of the protocol: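 Rat skeletal muscle L6 cells seeded at 1 × 10⁴ ml⁻¹ in medium containing graded compound concentrations and held 6 days at 37 °C. Alamar Blue then added, with fluorescence read after a further 8 h.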

A short description of series [3]: Selectivity index, ratio of IC50 for rat L6 cells to IC50 for Trypanosoma brucei bloodstream forms. Format: toxicity, cell-based. The settings on record: read-out: Ratio IC50.
Series [4] has as its system Trypanosoma brucei. Description: Antitrypanosomal activity against Trypanosoma brucei bloodstream form assessed as inhibition parasite growth.
For another series, the system named is Trypanosoma cruzi. Description: Antitrypanosomal activity against Trypanosoma cruzi CL Brener clone epimastigotes assessed as inhibition of parasite growth incubated for 5 days by hemocytometry. The settings on record: 120 h.
Series [5] deals with Trypanosoma brucei. Description: Antitrypanosomal activity against Trypanosoma brucei relative to rimantadine. Format: functional.
In series [6] the test system is Trypanosoma brucei. Description: Antitrypanosomal activity against Trypanosoma brucei relative to amantadine. Format: functional.

Activity calls are given as the source filed them. No cut-off for these calls is given here.

As to `O=C1CNC2(C(=O)N1)C1CC3CC(C1)CC2C3` (stereo unspecified), in the series with Trypanosoma brucei [1], the “growth inhibition (GI)” value was “inactive”.
As for `CN1CC(=O)N(CC(=O)NO)C(=O)C12C1CC3CC(C1)CC2C3` (stereo unspecified) [listing 1 of 2 here], in the series with Trypanosoma brucei [2], the IC50 worked out at 0.34 µM and the 90% effect concentration (IC90) worked out at 0.622 µM.
Take `O=C(CN1C(=O)[C@H](Cc2ccccc2)NC2(CCCCCCC2)C1=O)NO` [listing 1 of 2 here]: in the series with Trypanosoma brucei [2] (Trypanosoma brucei, 427, 48 h), the IC50 turned out to be 0.029 µM and the IC90 was found to be 0.039 µM. The IC50 in the series with L6 came to 93.8 µM. Further, in series [3], the selectivity ratio was found to be 3200.
In the case of `O=C(CN1C(=O)[C@@H](Cc2ccccc2)NC2(C1=O)C1CC3CC(C1)CC2C3)NO` (stereo partly specified) [listing 1 of 2 here], the IC50 in the series on Trypanosoma brucei [2] (Trypanosoma brucei, 427, 48 h) worked out at 0.0091 µM; with L6, 11.6 µM; in the series with Trypanosoma brucei [4], 0.106 µM. In series [3], the selectivity ratio came to 1300.
Take `C[C@@H]1NC2(CCCCCCC2)C(=O)N(CC(=O)NO)C1=O` [listing 1 of 2 here]: in the series with Trypanosoma brucei [2] (Trypanosoma brucei, 427, 48 h), the IC50 was 0.125 µM and the concentration for an effect of 90% (IC90) was determined as 0.27 µM.
In the case of `CN1CC(=O)N(CC(=O)NO)C(=O)C12CCCCCC2` [listing 1 of 2 here], in the series with Trypanosoma brucei [2], the IC50 turned out to be 0.311 µM and the IC90 was determined as 0.717 µM.
For the compound `O=C(CN1C(=O)[C@H](Cc2ccccc2)NC2(C1=O)C1CC3CC(C1)CC2C3)NO` (stereo partly specified) [listing 1 of 2 here], the IC50 in the series on Trypanosoma brucei [2] worked out at 0.0068 µM; in the series with L6, 10.4 µM; with Trypanosoma brucei [4], 0.332 µM; with Trypanosoma cruzi, 0.21 µM. For the same compound, the 90% effect concentration (IC90) was determined as 0.0115 µM with Trypanosoma brucei [2] and 0.36 µM in the series with Trypanosoma cruzi. Besides, the selectivity ratio in series [3] came out at 1500.
Regarding `C[C@@H]1NC2(C(=O)N(CC(=O)NO)C1=O)C1CC3CC(C1)CC2C3` (stereo partly specified) [listing 1 of 2 here], in the series with Trypanosoma brucei [2], the IC50 was found to be 0.134 µM and the IC90 was found to be 0.276 µM.
On to `O=C(CN1C(=O)[C@@H](Cc2ccccc2)NC2(C1=O)C1CC3CC(C1)CC2C3)NO` (stereo partly specified) [listing 2 of 2 here], for which the IC90 in the series with Trypanosoma brucei [2] amounted to 0.014 µM.
With `CN1CC(=O)N(CC(=O)NO)C(=O)C12CCCCCCC2` [listing 1 of 2 here], in the series on Trypanosoma brucei [2] (Trypanosoma brucei, 427, 48 h), the IC50 stood at 0.158 µM and the IC90 stood at 0.3 µM.
Turning to `O=C(CN1C(=O)CNC2(CCCCCCC2)C1=O)NO` [listing 1 of 2 here], in the series with Trypanosoma brucei [2], the IC50 came out at 0.266 µM and the IC90 was 0.495 µM.
In the case of `O=C(CN1C(=O)C(Cc2ccccc2)NC2(C1=O)C1CC3CC(C1)CC2C3)NO` (racemic; form 1), the concentration for half-maximal inhibition (IC50) in the series with Trypanosoma brucei [2] (Trypanosoma brucei, 427, 48 h) came out at 0.017 µM; with L6, 23.7 µM; in the series with Trypanosoma brucei [4], 0.285 µM. The IC90 in the series with Trypanosoma brucei [2] (Trypanosoma brucei, 427, 48 h) stood at 0.026 µM. In addition, the selectivity ratio in series [3] worked out at 1400.
With `C[C@@H]1NC2(CCCCCCC2)C(=O)N(CC(=O)NO)C1=O` [listing 2 of 2 here], in the series on Trypanosoma brucei [2], the half-inhibitory concentration (IC50) amounted to 0.134 µM and the IC90 was 0.259 µM.
`O=C(CN1C(=O)C(Cc2ccccc2)NC2(C1=O)C1CC3CC(C1)CC2C3)NO` (racemic; form 2): in the series on Trypanosoma brucei [2], the IC50 amounted to 0.018 µM and the IC90 was 0.024 µM.
Regarding `CN1CC(=O)N(CC(=O)NO)C(=O)C12CCCCCC2` [listing 2 of 2 here], in the series on Trypanosoma brucei [2] (Trypanosoma brucei, 427, 48 h), the IC50 was 0.285 µM and the IC90 was determined as 0.673 µM.
`O=C1ON=C2C3CC4CC(C3)CC12C4`: the “Ratio IC50” value in the series on Trypanosoma brucei [5] is 3; with Trypanosoma brucei [6], 45.
For the compound `O=C(CN1C(=O)CNC2(CCCCCC2)C1=O)NO` [listing 1 of 2 here], in the series on Trypanosoma brucei [2] (Trypanosoma brucei, 427, 48 h), the IC50 amounted to 1.87 µM and the IC90 turned out to be 2.53 µM.
For `CN1CC(=O)N(CC(=O)NO)C(=O)C12CCCCCCC2` [listing 2 of 2 here], in the series on Trypanosoma brucei [2], the IC50 was determined as 0.162 µM and the IC90 was found to be 0.327 µM.
Regarding `O=C(CN1C(=O)[C@H](Cc2ccccc2)NC2(C1=O)C1CC3CC(C1)CC2C3)NO` (stereo partly specified) [listing 2 of 2 here], in the series with Trypanosoma brucei [2], the IC50 is 0.042 µM and the IC90 turned out to be 0.08 µM.
The matching figures for `O=C(CN1C(=O)[C@H](Cc2ccccc2)NC2(CCCCCCC2)C1=O)NO` [listing 2 of 2 here]: 0.025 µM and 0.035 µM.
The matching figures for `O=C(CN1C(=O)CNC2(CCCCCC2)C1=O)NO` [listing 2 of 2 here]: 1.15 µM and 1.71 µM.
Regarding `C[C@@H]1NC2(C(=O)N(CC(=O)NO)C1=O)C1CC3CC(C1)CC2C3` (stereo partly specified) [listing 2 of 2 here], in the series on Trypanosoma brucei [2], the IC50 turned out to be 0.405 µM and the IC90 is 0.909 µM.
With `CN1CC(=O)N(CC(=O)NO)C(=O)C12C1CC3CC(C1)CC2C3` (stereo unspecified) [listing 2 of 2 here], the IC50 with Trypanosoma brucei [2] (Trypanosoma brucei, 427, 48 h) was 0.193 µM; in the series on L6 it was 40.4 µM; in the series with Trypanosoma cruzi, 3.62 µM. Moreover, the IC90 in the series on Trypanosoma brucei [2] (Trypanosoma brucei, 427, 48 h) was 0.328 µM; in the series on Trypanosoma cruzi, 5.99 µM. Moreover, the selectivity ratio in series [3] stood at 210.
Take `O=C(CN1C(=O)CNC2(C1=O)C1CC3CC(C1)CC2C3)NO` (stereo unspecified) [listing 1 of 2 here]: the IC50 in the series on Trypanosoma brucei [2] (Trypanosoma brucei, 427, 48 h) was 0.09 µM; in the series on L6, greater than 325 µM; in the series on Trypanosoma cruzi, 5.51 µM. Besides, the IC90 in the series with Trypanosoma brucei [2] (Trypanosoma brucei, 427, 48 h) turned out to be 0.155 µM; in the series with Trypanosoma cruzi, 11.1 µM. In addition, in series [3], the selectivity ratio was greater than 3600.
For the compound `O=C(CN1C(=O)CNC2(CCCCCCC2)C1=O)NO` [listing 2 of 2 here], in the series on Trypanosoma brucei [2] (Trypanosoma brucei, 427, 48 h), the IC50 stood at 0.3 µM and the IC90 amounted to 0.635 µM.
Turning to `O=C(CN1C(=O)CNC2(C1=O)C1CC3CC(C1)CC2C3)NO` (stereo unspecified) [listing 2 of 2 here], in the series with Trypanosoma brucei [2], the IC50 is 0.079 µM and the IC90 worked out at 0.148 µM.
As for `CN1CC(=O)NC(=O)C12C1CC3CC(C1)CC2C3` (stereo unspecified), the inhibition of growth at 5 µg/mL in the series on Trypanosoma brucei [1] (read-out: GI) was found to be 40%.

The values above are taken from ChEMBL document CHEMBL1800014, “Novel lipophilic acetohydroxamic acid derivatives based on conformationally constrained spiro carbocyclic 2,6-diketopiperazine scaffolds with potent trypanocidal activity” (J Med Chem, 2011).
